Consider 71 compounds from ChEMBL document CHEMBL4513216, “Probing the Open Global Health Chemical Diversity Library for Multistage-Active Starting Points for Next-Generation Antimalarials” (ACS Infect Dis, 2020).

The nature of this data set: Toxicity liver stage against HepG2, at 10uM. The data set is classed as cell-based. Also on record: test concentration 10 uM, cell line HepG2-A16-CD81EGFP. The following applies: human, HepG2-A16-CD81EGFP cells; read-out: INHIBITION
In short, it runs like this:
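Uninfected HepG2-A16-CD81EGFP cells, 3 × 10^3 per well, 1536-well, plated on prespotted compound at 10 μM final, parasite-free screening media added to match infected plates; puromycin 10 μM positive, DMSO 0.5% negative; run in parallel with 48 h PbLuc assay at 37 °C, 5% CO2; viability by CellTiter-Glo luminescence, normalized to controls.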
For the compound `Cc1csc(NCC(=O)c2c[nH]c3ccccc23)n1`, the cytotoxicity at 10 µM is 22.4%. `O=S(=O)(NCC1(c2cccs2)CCOCC1)c1cccnc1`: the cytotoxicity at 10 µM is -3.51%. Next, `CC(=O)OC1CN(c2nc3c(C(F)(F)F)cccc3s2)C1`: -5.17%; `CN1CCN(C(=O)c2n[nH]c3c2CN(Cc2nccs2)CC3)CC1`: -144%; `CC1CCc2nc(O)c(C(=O)NCc3ccccn3)cc2C1` (stereo unspecified): -2.99%. To `CC1CCc2nc(O)c(C(=O)NCCc3cccs3)cc2C1` (stereo unspecified) belongs 0.106%; to `O=c1c2cnc(N3CCCC3)nc2ccn1-c1cccc(F)c1`, 3.36%. Next, `O=C(NCCCO)c1nc(-c2ccc3cc[nH]c3c2)no1`: 4.28%; `Cc1nc2c(Nc3ccc(C#N)cc3)nc(N)nc2n1C`: 1.88%; `COc1ccc(-c2cc(C3(O)CCCC3)on2)cc1`: 2.5%. Regarding `Cc1ccc(NC(=O)c2cccc(N(C)C)c2)nc1`, the cytotoxicity at 10 µM was 8.77%. As to `CN1CCc2ccc(NCc3cccs3)cc2C1=O`, the cytotoxicity at 10 µM was -4.72%. Turning to `COc1cc2c(nn1)CCN(Cc1nc(Cc3ccccc3)no1)C2`, the cytotoxicity at 10 µM was -2.09%.

For `O=C(c1ccc(NCc2ccco2)nc1)N1CCc2ccccc21`, the cytotoxicity at 10 µM is -4.6%. Regarding `CC(C)(C)n1ncc2c(=O)[nH]c(N3CCN(CCO)CC3)nc21`, the cytotoxicity at 10 µM was -13.3%. Take `CC(C)C(O)CNC(=O)Nc1cccc(-c2nccs2)c1` (stereo unspecified): the cytotoxicity at 10 µM is -5.5%. Next, `O=C(Nc1cnn(-c2ccccc2Cl)c1)N[C@@H]1C=C[C@H](CO)C1`: 0.836%; `NC(=O)CC1CCN(C(=O)c2csc(-c3ccccc3F)n2)CC1`: -1.29%.

For the compound `O=C(NCCSC1CCCC1)c1ccc(F)cc1F`, the cytotoxicity at 10 µM is -3.16%. Next, `N#Cc1ccc(N2CCCC2Cn2cncn2)nc1` (stereo unspecified): 6.05%; `CS(=O)(=O)NCCNC(=O)NC1(c2ccc(F)cc2)CCCC1`: -1.44%; `CCn1c(C)nnc1CN(C)C1CCN(Cc2c(C)noc2C)C1` (stereo unspecified): 0.317%.

In the case of `CCN1CCC(NC(=O)Cn2cc(C)c3ccccc32)CC1`, the cytotoxicity at 10 µM is -1.74%. `Cc1cn(CC(=O)NC2CCC3(CC2)OCCO3)c2ccccc12`: the cytotoxicity at 10 µM is -1.21%. Regarding `COC(=O)c1ccc(N2CCC(C(O)c3ccccc3)CC2)nn1` (stereo unspecified), the cytotoxicity at 10 µM worked out at 1.68%. Next, `CC(C)C(C)N(C(=O)c1cc2c([nH]c1=O)CCCC2=O)C1CC1` (stereo unspecified): -3.45%. To `Cc1ccc(OCC(O)COC2CCOCC2)c(Br)c1` (stereo unspecified) belongs -4.66%; to `CC(Cn1cccn1)NCc1csc(-c2ccccc2)n1` (stereo unspecified), -13.4%; to `Cc1ccsc1[C@@H]1CCN(C(=O)CCCn2cncn2)C[C@H]1O`, -6.91%. Next, `CC(C)c1nnc(N2C[C@@H](CN(C)CCO)[C@@H](CO)C2)s1`: -2.48%. For the compound `Cc1nn2cc(CCNC(=O)c3cc(C(C)C)no3)nc2s1`, the cytotoxicity at 10 µM is -4.8%. For the compound `Cc1ncsc1CCC(=O)N1CCN(CCn2cncn2)CC1`, the cytotoxicity at 10 µM came out at 3.21%. To `CN(C)C1CCN(C(=O)c2cccc(S(=O)(=O)NCC3(C)COC3)c2)C1` (stereo unspecified) belongs -9.22%; to `Cc1ccsc1CCNC(C)C(=O)NC1CCCC1` (stereo unspecified), -4.44%. Regarding `CN1CSC[C@H]1C(=O)N1CCN(Cc2cccc(F)c2)CC1`, the cytotoxicity at 10 µM was -6.92%. Next, `COCC[C@]1(O)CCN(C(=O)CCc2cnn(C)c2)C[C@H]1C`: 1.72%; `CC(C)CC(NC(=O)c1cc(-c2cccn2C)n[nH]1)c1ncnn1C` (stereo unspecified): -3.08%; `CC(C)NC(=O)Nc1ccc(-c2nc3c([nH]2)CCNC3)cc1`: -3.5%. With `COc1ccccc1[C@@H]1CN(CC2CCC2)C[C@H]1C(=O)O`, the cytotoxicity at 10 µM is -1.02%. Next, `COc1ccc2c(C)c(C(=O)NC3CCN(S(C)(=O)=O)CC3)oc2c1`: 8.55%; `CSc1ccc2c(C)cc(N[C@@H](C)CO)nc2c1`: -1.07%; `COCC1CCN(C(=O)c2cc(-c3ccco3)nc3c(Cl)cccc23)C1` (stereo unspecified): 1.12%. On to `CN(CC1Cc2ccccc2CN1C)C(=O)Cc1cccs1` (stereo unspecified), for which the cytotoxicity at 10 µM was -0.661%. In the case of `CCn1c(Cn2ccnc2)nnc1C1CCN(Cc2ccc(C)o2)CC1`, the cytotoxicity at 10 µM is -2.28%.

On to `CC(C)(O)CCc1cccc(C(=O)N2CCC3(CCO3)CC2)c1`, for which the cytotoxicity at 10 µM was -0.864%. Next, `CNCc1n[nH]c(=O)n1-c1ccccc1Oc1ccccc1`: -4.88%; `CC(=O)c1ccc(F)cc1-c1cc(NCCO)nc2[nH]ccc12`: -5.72%; `O=C(Cc1ccc(CO)cc1)N1CCN(CC2CC2)[C@@H]2CS(=O)(=O)C[C@@H]21`: -14.2%.

As to `Nc1nc2c(c(NCc3nc(-c4ccncc4)n[nH]3)n1)CCCC2`, the cytotoxicity at 10 µM was -0.0554%. On to `CCN(C)CC(C)Cn1cnc(-c2ccccc2)c1-c1cncn1CC` (stereo unspecified), for which the cytotoxicity at 10 µM is 1.33%. To `CCn1c(N)nc2cc(C(=O)N3CC(c4ccccn4)C3)cnc21` belongs -14.8%; to `CN(c1ccc(-c2nc(C3CC3)no2)cn1)C1CCOCC1`, -10.8%; to `O=c1c2cccc(C(F)(F)F)c2ncn1CCN1CCNCC1`, -3.21%. Regarding `CC(C)Cn1cncc1-c1nc2c([nH]1)CC(C)(C)CNC2=O`, the cytotoxicity at 10 µM was -1.41%. To `COCCN1CC2(CCCN(c3ncnc4[nH]cnc34)C2)CCC1=O` (stereo unspecified) belongs -3.68%. Next, `CNc1ncc(CN(C)Cc2cc3n(n2)CCNC3)cn1`: -5.71%; `COc1cccc2c(=O)n(CCN3CCNCC3)cnc12`: 0.623%; `Cc1ccc([C@@H]2CN(C(=O)c3cccnn3)C[C@H]2NC(=O)C2CC2)cc1`: -17.7%. Next, `Cc1ccc(NC2CCN(C(=O)c3ccnc(N(C)C)c3)CC2)nn1`: 3.97%; `CCOCCCn1c(NC(=O)c2cnc(C)cn2)nc2ccccc21`: -18.7%.

As to `CN(C)CC1CN(Cc2nnc(C(C)(C)C)o2)CCO1` (stereo unspecified), the cytotoxicity at 10 µM was -4.17%. To `Cc1cnn(CC2CN(CC(=O)Nc3cc(C)no3)CCO2)c1` (stereo unspecified) belongs -6.13%. To `CCOc1ccc(C(=O)N2CCCC2c2c(C)nn(C)c2OC)cn1` (stereo unspecified) belongs 2.63%; to `O=C(c1cc(F)ccc1F)C1CCN(C(=O)c2ccco2)CC1`, 3.15%; to `Cc1nc(CN2CCCC(N(C)Cc3nc(CC(C)C)no3)C2)no1` (stereo unspecified), 5.35%. Take `O=C(c1ccccn1)N1CCOC2(COCCN(Cc3cc[nH]n3)C2)C1` (stereo unspecified): the cytotoxicity at 10 µM stood at 0.0227%. Next, `Cc1nc(COC[C@@H]2CC[C@H]3[C@H](CCN3c3ccccn3)O2)cs1`: 4.06%; `Cc1cccc(CN2CCc3ncnc(N4CCN(C)CC4)c3CC2)n1`: -145%; `COc1cccc(C=CCCN2CCN(S(C)(=O)=O)CC2)c1`: -1.62%. With `CN(C)C(c1ccccn1)C1CCC(CNC(=O)C2CC2)CC1` (stereo unspecified), the cytotoxicity at 10 µM worked out at 6.6%. Turning to `COCCN1C(=O)[C@@H]2CC[C@H]1CN(C(=O)COc1ccc(F)c(Cl)c1)C2`, the cytotoxicity at 10 µM was -0.447%.
